Series [1] addresses DNA gyrase subunit B (Mycobacterium smegmatis) (UniProt P0C559). Nature of the series: Binding affinity to Mycobacterium smegmatis DNA gyrase B assessed as changing in melting temperature of the protein-ligand complex by differential scanning fluorometry. Conditions: Mycolicibacterium smegmatis. In outline: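 His-tagged M. smegmatis GyrB expressed in E. coli BL21(DE3)pLysS and Ni-NTA purified, used at 2 mg/mL. Native protein and protein-ligand complex heated from 25 to 95 °C in 0.1 °C steps with 50X SYPRO orange. Read-out is the Tm shift of the complex relative to native protein.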
A general note: In DSF a fluorescence change marks the thermal transition of the protein.

The target of a further series is DNA gyrase subunit B (Mycobacterium smegmatis, UniProt P0C559). Nature of the series: Inhibition of Mycobacterium smegmatis DNA gyrase B expressed in Escherichia coli BL21 (DE3) pLysS cells assessed as reduction in ATPase activity incubated for 100 mins by inorganic phosphate detection assay. The arrangement: species or system Mycolicibacterium smegmatis.
Series [2] addresses DNA gyrase subunit B (Staphylococcus aureus) (UniProt P0A0K8). Put plainly: Inhibition of Staphylococcus aureus DNA gyrase B assessed as reduction in ATPase activity at 100 uM incubated for 100 mins by inorganic phosphate detection assay.
The target of series [3] is DNA gyrase subunit B (Escherichia coli) (UniProt P0AES6). Nature of the series: Inhibition of Escherichia coli Inspiralis DNA gyrase B assessed as reduction in ATPase activity at 100 uM incubated for 100 mins by inorganic phosphate detection assay.
Series [4] in a line: Cytotoxicity against mouse RAW264.7 cells assessed as inhibition of cell viability at 50 uM incubated for 48 hrs at 37 degC by MTT assay relative to control. It is filed as cell-based. The note with it: read-out: INH. In outline: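 RAW 264.7 mouse macrophages, 5×10^5 cells per well, exposed to compound for 48 h at 37 °C under 5% CO2. MTT added 4 h before the end. Formazan dissolved in DMSO and absorbance read at 560 nm against blank. Triplicates, run twice.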
On the technique in general: Tetrazolium dyes change colour on reduction, which living cells bring about.

For series [5], the system named is Mycobacterium tuberculosis. Nature of the series: Antimycobacterial activity against Mycobacterium tuberculosis H37Rv assessed as growth inhibition incubated for 7 days by microplate alamar blue assay. Conditions: 168 h. In kind it is functional. In outline: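 M. tuberculosis H37Rv inoculum from fresh LJ medium, resuspended in 7H9 broth (0.1% casitone, 0.5% glycerol, OADC), set to McFarland No. 1 and diluted 1:20. Two-fold serial compound dilutions in 7H9-S, with growth and sterile controls. Incubated 7 days at 37 °C, then alamar blue overnight. MIC is the lowest concentration preventing the blue-to-pink colour change.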
In general terms: The colour change of resazurin is a common sign of viable cells or microbes.

The target in series [6] is DNA gyrase subunit A/DNA gyrase subunit B (Mycobacterium tuberculosis (strain ATCC 25618 / H37Rv), UniProt P9WG45+P9WG47). Nature of the series: Inhibition of DNA gyrase GyrA/GyrB in Mycobacterium tuberculosis incubated for 30 mins assessed as reduction in supercoiling of relaxed relaxed pBR322 DNA by ethidium bromide staining based agarose gel electrophoresis method.

These results are taken from ChEMBL document CHEMBL3627613, “4-Aminoquinoline derivatives as novel Mycobacterium tuberculosis GyrB inhibitors: Structural optimization, synthesis and biological evaluation” (Eur J Med Chem, 2015).

≈ marks a conversion by molar mass, not a printed value. Calls of active or inactive are those of the source. The calls are words filed in the database; no cut-off is given here. Some results are limits rather than exact numbers.

Sequence of DNA gyrase subunit B (P0C559 whole entry): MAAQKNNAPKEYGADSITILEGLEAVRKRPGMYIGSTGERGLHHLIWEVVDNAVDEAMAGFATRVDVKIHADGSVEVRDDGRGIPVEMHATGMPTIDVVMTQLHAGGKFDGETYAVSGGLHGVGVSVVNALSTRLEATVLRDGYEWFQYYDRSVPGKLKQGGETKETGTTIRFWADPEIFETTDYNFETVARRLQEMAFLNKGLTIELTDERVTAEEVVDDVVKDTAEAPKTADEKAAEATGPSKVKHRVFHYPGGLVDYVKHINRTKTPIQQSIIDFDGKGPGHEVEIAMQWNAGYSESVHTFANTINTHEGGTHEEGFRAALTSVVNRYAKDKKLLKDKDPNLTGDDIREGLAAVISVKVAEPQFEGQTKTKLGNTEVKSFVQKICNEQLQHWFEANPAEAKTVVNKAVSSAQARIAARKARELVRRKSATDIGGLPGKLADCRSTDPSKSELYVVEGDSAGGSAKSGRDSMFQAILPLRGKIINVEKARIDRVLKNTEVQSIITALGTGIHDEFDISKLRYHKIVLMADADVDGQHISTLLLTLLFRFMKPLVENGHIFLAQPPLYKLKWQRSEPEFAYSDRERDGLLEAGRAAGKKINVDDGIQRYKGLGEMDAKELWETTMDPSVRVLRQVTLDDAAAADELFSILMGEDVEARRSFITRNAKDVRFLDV
Sequence of DNA gyrase subunit A/DNA gyrase subunit B (P9WG45 whole entry): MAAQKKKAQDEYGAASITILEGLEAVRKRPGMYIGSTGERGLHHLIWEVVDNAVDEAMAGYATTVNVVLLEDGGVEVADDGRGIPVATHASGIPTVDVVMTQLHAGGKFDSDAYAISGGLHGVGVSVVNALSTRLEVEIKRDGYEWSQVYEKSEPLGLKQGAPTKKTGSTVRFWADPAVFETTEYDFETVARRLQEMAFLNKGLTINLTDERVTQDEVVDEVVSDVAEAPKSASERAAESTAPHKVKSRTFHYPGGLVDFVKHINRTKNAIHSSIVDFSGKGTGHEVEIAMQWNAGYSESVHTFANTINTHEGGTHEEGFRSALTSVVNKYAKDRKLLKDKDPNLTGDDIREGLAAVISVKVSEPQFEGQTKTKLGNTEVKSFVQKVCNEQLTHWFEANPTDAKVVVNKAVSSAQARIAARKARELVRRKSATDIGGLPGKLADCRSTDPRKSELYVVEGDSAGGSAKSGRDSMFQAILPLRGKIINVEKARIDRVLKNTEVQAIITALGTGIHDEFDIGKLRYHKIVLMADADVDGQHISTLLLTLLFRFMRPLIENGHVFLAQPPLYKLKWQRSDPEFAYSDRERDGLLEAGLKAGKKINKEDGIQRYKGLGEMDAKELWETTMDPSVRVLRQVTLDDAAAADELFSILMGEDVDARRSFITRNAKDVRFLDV
Sequence of DNA gyrase subunit A/DNA gyrase subunit B (P9WG47 whole entry): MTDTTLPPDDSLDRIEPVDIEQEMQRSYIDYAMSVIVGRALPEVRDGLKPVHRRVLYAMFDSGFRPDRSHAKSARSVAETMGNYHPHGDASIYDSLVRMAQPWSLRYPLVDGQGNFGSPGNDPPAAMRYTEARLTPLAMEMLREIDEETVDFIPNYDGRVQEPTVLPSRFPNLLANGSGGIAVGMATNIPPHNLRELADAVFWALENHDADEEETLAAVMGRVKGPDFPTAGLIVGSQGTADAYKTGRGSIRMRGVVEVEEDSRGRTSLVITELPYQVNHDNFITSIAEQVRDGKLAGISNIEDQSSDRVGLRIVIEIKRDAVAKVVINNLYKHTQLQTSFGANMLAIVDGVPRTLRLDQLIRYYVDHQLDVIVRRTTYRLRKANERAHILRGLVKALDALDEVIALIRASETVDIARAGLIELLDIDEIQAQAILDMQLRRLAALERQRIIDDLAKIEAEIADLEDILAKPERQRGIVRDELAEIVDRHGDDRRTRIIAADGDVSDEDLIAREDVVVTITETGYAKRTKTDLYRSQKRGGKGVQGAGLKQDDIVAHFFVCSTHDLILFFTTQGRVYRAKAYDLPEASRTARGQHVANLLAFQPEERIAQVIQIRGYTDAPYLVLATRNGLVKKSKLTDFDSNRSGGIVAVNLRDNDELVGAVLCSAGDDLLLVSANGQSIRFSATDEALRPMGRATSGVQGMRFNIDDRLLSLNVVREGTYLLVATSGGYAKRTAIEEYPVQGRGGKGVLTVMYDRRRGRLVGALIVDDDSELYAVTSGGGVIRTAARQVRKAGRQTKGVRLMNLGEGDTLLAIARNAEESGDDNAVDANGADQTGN
Sequence of DNA gyrase subunit B (Mycobacterium smegmatis) (P0C559 2-675 limits assumed): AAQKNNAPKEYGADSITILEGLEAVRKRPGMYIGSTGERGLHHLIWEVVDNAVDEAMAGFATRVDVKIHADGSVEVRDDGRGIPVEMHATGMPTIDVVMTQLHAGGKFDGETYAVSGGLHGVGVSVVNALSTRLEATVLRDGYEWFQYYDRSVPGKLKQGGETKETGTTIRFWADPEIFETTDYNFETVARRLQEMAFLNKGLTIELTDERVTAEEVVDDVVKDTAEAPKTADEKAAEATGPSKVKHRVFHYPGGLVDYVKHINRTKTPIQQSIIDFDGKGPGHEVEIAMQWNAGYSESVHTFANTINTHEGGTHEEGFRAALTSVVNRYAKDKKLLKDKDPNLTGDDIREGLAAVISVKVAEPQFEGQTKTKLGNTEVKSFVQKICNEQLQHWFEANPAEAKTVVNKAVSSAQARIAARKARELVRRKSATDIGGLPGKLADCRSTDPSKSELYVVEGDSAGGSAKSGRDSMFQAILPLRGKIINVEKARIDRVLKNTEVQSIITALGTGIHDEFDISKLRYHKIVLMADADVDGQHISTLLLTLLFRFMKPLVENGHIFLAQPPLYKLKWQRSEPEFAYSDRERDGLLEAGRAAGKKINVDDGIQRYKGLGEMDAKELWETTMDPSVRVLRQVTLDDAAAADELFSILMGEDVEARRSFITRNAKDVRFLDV
Sequence of DNA gyrase subunit B (Staphylococcus aureus) (P0A0K8 2-644 limits assumed): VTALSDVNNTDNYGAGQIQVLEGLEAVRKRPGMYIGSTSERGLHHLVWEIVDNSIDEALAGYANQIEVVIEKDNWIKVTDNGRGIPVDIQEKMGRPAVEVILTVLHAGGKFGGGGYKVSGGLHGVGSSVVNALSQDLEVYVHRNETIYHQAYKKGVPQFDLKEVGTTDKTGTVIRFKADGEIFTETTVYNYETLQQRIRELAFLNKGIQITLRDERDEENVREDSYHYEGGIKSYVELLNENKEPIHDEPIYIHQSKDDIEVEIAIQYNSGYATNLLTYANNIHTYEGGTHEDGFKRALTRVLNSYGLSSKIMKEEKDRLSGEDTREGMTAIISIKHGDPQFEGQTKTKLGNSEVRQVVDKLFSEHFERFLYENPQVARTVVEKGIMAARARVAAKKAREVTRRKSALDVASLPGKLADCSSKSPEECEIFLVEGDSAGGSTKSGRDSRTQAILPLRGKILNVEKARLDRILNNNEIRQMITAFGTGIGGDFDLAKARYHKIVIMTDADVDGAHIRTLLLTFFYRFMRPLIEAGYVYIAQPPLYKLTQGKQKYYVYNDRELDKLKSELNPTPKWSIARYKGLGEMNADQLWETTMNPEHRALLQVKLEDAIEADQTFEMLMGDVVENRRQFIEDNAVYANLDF

As for `CCN1CCN(CCCOc2ccc(Nc3c(C(=O)O)cnc4ccc(OC)cc34)cc2)CC1`, the ΔTm in series [1] was found to be 3.3 °C. Further, the IC50 amounted to 0.86 µM on DNA gyrase subunit B and 0.63 µM in series [6]. Also, the inhibition result in series [2] and in series [3] was “inactive” in each case. In series [4], the cytotoxicity at 48 h, 50 µM was determined as 0.66%. The MIC in series [5] was 3.3 µM (≈ 1.53 µg/mL).
As to `CCN1CCN(CCCOc2ccc(Nc3c(C(=O)O)cnc4ccccc34)cc2)CC1`, the results for the IC50 (on DNA gyrase subunit B; in series [6]) were 21.7 µM and 10.2 µM, respectively. In addition, in series [4], the cytotoxicity at 48 h, 50 µM came out at 13.4%. Also, the MIC in series [5] came out at 27.2 µM (≈ 11.8 µg/mL).
The matching figures for `CCOC(=O)c1cnc2ccc(OC)cc2c1Nc1ccc(OCCCN2CCOCC2)cc1`: 14.9 µM, 13.3 µM, 21.2% and 13.3 µM (≈ 6.22 µg/mL).
The matching figures for `CCOC(=O)c1cnc2ccc(C(F)(F)F)cc2c1Nc1ccc(OCCCN2CCOCC2)cc1`: 38.8 µM, 16.4 µM, 20.2% and 43.1 µM (≈ 21.7 µg/mL).
On the same counts, the results for `CCN1CCN(CCCNc2ccc(Nc3c(C(=O)NN)cnc4ccc(C(F)(F)F)cc34)cc2)CC1` are 26.3 µM, 11 µM, 1.59% and 30 µM (≈ 15.5 µg/mL).
On to `CCN1CCN(CCCNc2ccc(Nc3c(C(=O)O)cnc4ccccc34)cc2)CC1`, for which the figures for the IC50 (on DNA gyrase subunit B; in series [6]) were 11.3 µM and 5.88 µM, respectively. In addition, the cytotoxicity at 48 h, 50 µM in series [4] came to 32.3%. Besides, the MIC in series [5] was determined as 11.8 µM (≈ 5.12 µg/mL).
Regarding `COc1ccc2ncc(C(=O)O)c(Nc3ccc(NCCCN4CCOCC4)cc3)c2c1`, the IC50 at DNA gyrase subunit B came out at 38.9 µM; in series [6], 12.6 µM. For the same molecule, the cytotoxicity at 48 h, 50 µM in series [4] worked out at 16.1%. Moreover, in series [5], the MIC amounted to 28.6 µM (≈ 12.5 µg/mL).
On the same counts, the results for `CCN1CCN(CCCOc2ccc(Nc3c(C(=O)NN)cnc4ccc(F)cc34)cc2)CC1` are 2.92 µM, 2.96 µM, 11.9% and 3.34 µM (≈ 1.56 µg/mL).
The matching figures for `NNC(=O)c1cnc2ccc(C(F)(F)F)cc2c1Nc1ccc(OCCCN2CCOCC2)cc1`: 38.7 µM, 19.9 µM, 0.07% and 36.4 µM (≈ 17.8 µg/mL).
The matching figures for `O=C(O)c1cnc2ccccc2c1Nc1ccc(OCCCN2CCOCC2)cc1`: more than 50 µM, 21.8 µM, 11.3% and 30.7 µM (≈ 12.5 µg/mL).

What is called ΔTm is the shift of the melting midpoint relative to a reference. Usually IC50 stands for the concentration at which inhibition is half-maximal. As a reminder, the MIC is the lowest concentration that inhibits growth of the organism.
